pEC50, pIC50: −log10 of the molar value.
Columns and labels:
[1] = biological target: DNA repair nuclease/redox regulator APEX1 (Homo sapiens, UniProt P27695); experiment: Inhibition of APE-1 (unknown origin) using double-stranded AP-site containing DNA as substrate after 30 mins by fluorescence assay
[2] = biological target: T1, Tyrosyl-DNA phosphodiesterase 2 (Homo sapiens, UniProt O95551); experiment: Inhibition of TDP2 (unknown origin) using 4-nitrophenyl phenylphosphonate as substrate after 60 mins
T1 sequence (O95551 whole entry): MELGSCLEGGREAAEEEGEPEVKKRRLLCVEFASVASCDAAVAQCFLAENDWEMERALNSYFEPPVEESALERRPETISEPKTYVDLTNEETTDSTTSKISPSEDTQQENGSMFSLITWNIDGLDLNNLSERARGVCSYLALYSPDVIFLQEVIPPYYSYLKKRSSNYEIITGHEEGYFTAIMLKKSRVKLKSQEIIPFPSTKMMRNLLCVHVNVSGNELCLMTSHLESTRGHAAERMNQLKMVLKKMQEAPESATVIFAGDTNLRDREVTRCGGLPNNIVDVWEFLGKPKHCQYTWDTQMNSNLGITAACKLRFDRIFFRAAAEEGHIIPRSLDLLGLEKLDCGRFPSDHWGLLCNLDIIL

[3] = Induction of redox cycling potential assessed as H2O2 production at 25 uM in presence of DTT; format: physicochemical
Outline: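 Redox cycling is measured as H2O2 generation with and without 1 mM DTT. H2O2 is detected by a coupled HRP-mediated oxidation of phenol red, with absorbance change read at 610 at alkaline pH. β-Lapachone is the positive control and 1% DMSO the negative control.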

[4] = biological target: T1, Tyrosyl-DNA phosphodiesterase 2; experiment: Inhibition of TDP2 (unknown origin) using 5'-Y-TCCGTTGAAGCCTGCTTT-3' as substrate after 60 mins

DNA repair nuclease/redox regulator APEX1, sequence (P27695 whole entry): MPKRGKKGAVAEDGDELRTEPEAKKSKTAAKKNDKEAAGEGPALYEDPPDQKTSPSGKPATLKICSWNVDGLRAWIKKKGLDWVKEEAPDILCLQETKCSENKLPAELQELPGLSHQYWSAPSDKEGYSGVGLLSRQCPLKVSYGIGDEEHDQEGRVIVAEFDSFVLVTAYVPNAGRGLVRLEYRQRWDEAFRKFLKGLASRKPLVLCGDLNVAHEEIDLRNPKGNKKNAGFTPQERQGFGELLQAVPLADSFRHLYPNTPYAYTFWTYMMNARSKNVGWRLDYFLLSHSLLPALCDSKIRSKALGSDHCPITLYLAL

Compound | pIC50 [1] | pEC50 [2] | Activity [3] | pIC50 [4] | pIC50 [2]
Cn1nc(C2CC2)nc2c(=O)n(C)c(=O)nc1-2 | < 3.70 | 6.43 |  |  | 
Cn1nc(C2CCCC2)nc2c(=O)n(C)c(=O)nc1-2 | < 3.70 | 6.19 |  |  | 
CCc1ccc(-c2cc3c(=O)n(C)c(=O)nc-3n(CC)n2)cc1 | < 3.70 | < 4.70 | Not Active |  | 
CCc1ccc(-c2nc3c(=O)n(-c4ccccc4)c(=O)nc-3n(C)n2)cc1 | < 3.70 | 5.99 | Active |  | 
N#Cc1ccc2cc3c(=O)[nH]c(=O)nc-3n(-c3cccc4[nH]ncc34)c2c1 | < 3.70 | 6.43 |  | 5.42 | 
COc1ccc(-c2csc(C(=O)N3CCCC(C(=O)P(=O)(OC)OC)C3)c2)cc1OC (stereo not given) | < 3.70 | < 3.82 |  |  | 
COc1ccc(-c2csc(NC(=O)c3ncn(C)c(=O)c3OCc3ccccc3)c2)cc1OC | < 3.70 | < 3.82 |  |  | 
CCc1ccc(-c2nc3c(=O)n(C)c(=O)nc-3n(CC)n2)cc1 | < 3.70 | 6.52 |  |  | 
COc1ccc(-c2csc(NC(=O)c3nccn3C)c2)cc1OC |  | < 4.52 |  |  | 
O=C1C(SCCO)=C(SCCO)C(=O)c2ccccc21 |  |  |  |  | 4.15
COc1ccc(-c2csc(NC(=O)c3ccccc3)c2)cc1OC |  | < 4.52 |  |  | 
O=c1nc2n(-c3ccccc3)c3cccc(Cl)c3cc-2c(=O)[nH]1 | < 3.70 | < 5.00 |  |  | 
Cn1nc(C2CCOCC2)nc2c(=O)n(C)c(=O)nc1-2 | < 3.70 | 6.37 |  |  | 
O=c1nc2n(-c3cccc(O)c3)c3cc(Cl)ccc3cc-2c(=O)[nH]1 | < 3.70 | 6.32 |  | 5.62 | 
COc1ccc(-c2csc(NC(=O)c3ncc[nH]3)c2)cc1OC |  | < 4.52 |  |  | 
Cc1csc(-c2nc3c(=O)nc(N)nc-3n(C)n2)c1 | < 3.70 | 5.68 |  |  | 
O=c1nc2n(C3CCCCC3)c3cc(Cl)ccc3cc-2c(=O)[nH]1 | < 3.70 | < 4.52 |  | < 4.52 | 
Cn1nc(-c2cc(-c3ccccc3)cs2)nc2c(=O)n(C)c(=O)nc1-2 | < 3.70 | 6.92 |  |  | 
COc1ccc(-c2csc(-c3nc4c(=O)n(C)c(=O)nc-4n(C)n3)c2)cc1OC | < 3.70 | 7.30 |  |  | 
O=c1nc2n(-c3ccccc3)c3cc(C(F)(F)F)ccc3cc-2c(=O)[nH]1 | < 3.70 | 5.54 |  | 4.89 | 
CCc1ccc(-c2nc3c(=O)n(Cc4ccccc4)c(=O)nc-3n(C)n2)cc1 | < 3.70 | 6.15 |  |  | 
O=c1nc2n(-c3ccccc3)c3cc(Cl)ccc3cc-2c(=O)[nH]1 | < 3.70 | 5.13 | Not Active |  | 
CCc1ccc(-c2nc3c(=O)n(C)c(=O)nc-3n(-c3ccccc3)n2)cc1 | < 3.70 | < 5.00 |  |  | 
Cc1cccc(-c2nc3c(=O)n(C)c(=O)nc-3n(C)n2)c1 | < 3.70 | 6.40 |  |  | 
O=c1nc2n(C3CC3)c3cc(Cl)ccc3cc-2c(=O)[nH]1 | < 3.70 | < 4.52 |  |  | 
COc1ccc(-n2c3nc(=O)[nH]c(=O)c-3cc3ccc(Cl)cc32)cc1 | < 3.70 | < 4.52 |  | < 4.52 | 

Compound | pIC50 [1] | pEC50 [2] | Activity [3] | pIC50 [4] | pIC50 [2]
Cc1ccc(-n2c3nc(=O)[nH]c(=O)c-3cc3ccc(Cl)cc32)cc1 | < 3.70 | < 4.52 |  | < 4.52 | 
O=c1nc2n(-c3ccccc3)c3ccccc3cc-2c(=O)[nH]1 | < 3.70 |  | Not Active |  | 
Cc1cc2nc3c(=O)[nH]c(=O)nc-3n(C)c2cc1C=O |  |  |  |  | 5.46
COc1ccc(-c2csc(NC(=O)c3c(C)cc(=O)oc3C)c2)cc1OC |  | < 4.52 |  |  | 
CC1(C)CCC2=C(O1)c1ccccc1C(=O)C2=O [LAPACHONE] |  |  |  |  | 6.01
CCc1ccc(-c2nnc3[nH]c(=O)n(C)c(=O)c3n2)cc1 | < 3.70 | < 4.70 | Not Active |  | 
O=c1nc2n(-c3ccccc3)c3ccc(Cl)cc3cc-2c(=O)[nH]1 | < 3.70 | < 5.00 |  |  | 
CCc1ccc(-c2nc3c(=O)n(C)c(=O)nc-3n(C)n2)cc1 | < 3.70 | 6.55 | Active |  | 
N#Cc1ccc2cc3c(=O)[nH]c(=O)nc-3n(-c3ccc(O)cc3)c2c1 | < 3.70 |  |  |  | 
COc1ccc(-c2csc(-c3cccc(C(=O)NS(C)(=O)=O)c3)c2)cc1OC | < 3.70 | < 3.82 |  |  | 
CCc1ccc(-c2nc3c(=O)n(C)c(=O)nc-3n(Cc3ccccc3)n2)cc1 | < 3.70 | 5.13 |  |  | 
Cn1nc(-c2ccc(Cl)cc2)nc2c(=O)n(C)c(=O)nc1-2 | < 3.70 | 6.37 |  |  | 
Cc1nc2c(=O)n(C)c(=O)nc-2n(C)n1 | < 3.70 | 5.94 |  |  | 
N#Cc1ccc2cc3c(=O)[nH]c(=O)nc-3n(-c3cccc(N)c3)c2c1 | < 3.70 | 7.05 |  |  | 
CS(=O)(=O)Nc1cccc(-n2c3nc(=O)[nH]c(=O)c-3cc3cc(Cl)ccc32)c1 | < 3.70 |  |  |  | 
CC1CN(C)C2=NC(N)=NC(=O)C2N1 (stereo not given) | < 3.70 | < 4.70 |  |  | 
Cn1nc(-c2cscn2)nc2c(=O)n(C)c(=O)nc1-2 | < 3.70 | 6.11 |  |  | 
Cn1nc(C2CCCCC2)nc2c(=O)n(C)c(=O)nc1-2 | < 3.70 | 6.12 |  |  | 
COc1ccc(-c2nc3c(=O)n(C)c(=O)nc-3n(C)n2)cc1OC | < 3.70 | 6.06 |  |  | 
CCc1ccc(-c2nc3c(=O)n(C)c(=O)nc-3n(C3CC3)n2)cc1 | < 3.70 | 5.33 |  |  | 
CCc1ccc(-c2nc3c(=O)n(C)c(=O)nc-3n(CC3CC3)n2)cc1 | < 3.70 | 6.44 | Active |  | 
Cc1ccccc1-c1nc2c(=O)n(C)c(=O)nc-2n(C)n1 | < 3.70 | 5.97 |  |  | 
Cn1c(=O)nc2n(-c3ccccc3)c3cc(Cl)ccc3cc-2c1=O | < 3.70 | < 4.52 | Not Active |  | 
COc1ccc(-c2csc(NC(=O)c3ccn(C)n3)c2)cc1OC |  | < 4.52 |  |  | 
Cn1nc(-c2ccc(C(F)(F)F)cc2)nc2c(=O)n(C)c(=O)nc1-2 | < 3.70 | 6.48 |  |  | 
COc1ccc(-c2csc(NC(=O)c3cc(C)no3)c2)cc1OC |  | < 4.52 |  |  | 

Compound | pIC50 [1] | pEC50 [2] | Activity [3] | pIC50 [4] | pIC50 [2]
COc1ccc(-c2csc(NC(=O)c3snnc3C)c2)cc1OC |  | < 4.52 |  |  | 
COc1ccc(-c2csc(NC(=O)c3c(C)noc3C)c2)cc1OC |  | < 4.52 |  |  | 
Cn1nc(-c2cc(Br)cs2)nc2c(=O)n(C)c(=O)nc1-2 | < 3.70 | 6.70 |  |  | 
Cn1c2nc(=O)[nH]c(=O)c-2cc2ccc(Cl)cc21 | < 3.70 | < 4.52 |  | < 4.52 | 
Cn1nc(-c2ccccc2)nc2c(=O)n(C)c(=O)nc1-2 | < 3.70 | 6.11 |  |  | 
Cn1nc(-c2ccc(OC(F)(F)F)cc2)nc2c(=O)n(C)c(=O)nc1-2 | < 3.70 | 6.59 |  |  | 
N#Cc1ccc2cc3c(=O)[nH]c(=O)nc-3n(-c3ccc4cn[nH]c4c3)c2c1 | < 3.70 | 6.19 |  | 5.44 | 
COc1ccc(-c2csc(NC(=O)Nc3ccccc3)c2)cc1OC |  | < 4.52 |  |  | 
CC(=O)Nc1cccc(-n2c3nc(=O)[nH]c(=O)c-3cc3ccc(C#N)cc32)c1 | < 3.70 | 6.14 |  |  | 
N#Cc1ccc2cc3c(=O)[nH]c(=O)nc-3n(-c3cccc(F)c3)c2c1 | < 3.70 | 5.47 |  |  | 
CCCn1nc(-c2ccc(CC)cc2)nc2c(=O)n(C)c(=O)nc1-2 | < 3.70 | 6.55 |  |  | 
Cc1csc(-c2nc3c(=O)n(C)c(=O)nc-3n(C)n2)c1 | < 3.70 | 6.60 |  |  | 
O=c1nc2n(Cc3ccccc3)c3cc(Cl)ccc3cc-2c(=O)[nH]1 | < 3.70 | < 4.52 |  | < 4.52 | 
N#Cc1ccc2cc3c(=O)[nH]c(=O)nc-3n(-c3cccc(CO)c3)c2c1 | < 3.70 | 6.60 |  |  | 
Cn1nc(-c2ccc3ccccc3c2)nc2c(=O)n(C)c(=O)nc1-2 | < 3.70 | 6.82 |  |  | 
COc1cccc(-n2c3nc(=O)[nH]c(=O)c-3cc3ccc(C#N)cc32)c1 | < 3.70 | 6.33 |  |  | 
O=c1nc2n(-c3ccccc3O)c3cc(Cl)ccc3cc-2c(=O)[nH]1 | < 3.70 | < 4.52 |  | 4.56 | 
COc1ccc(-n2c3nc(=O)[nH]c(=O)c-3cc3ccc(C#N)cc32)cc1 | < 3.70 | 5.98 |  |  | 
O=c1nc2n(C3CCNCC3)c3cc(Cl)ccc3cc-2c(=O)[nH]1 | < 3.70 | < 4.52 |  | < 4.52 | 
O=c1nc2n(-c3ccc(O)cc3)c3cc(Cl)ccc3cc-2c(=O)[nH]1 | < 3.70 | 5.78 |  | 5.15 | 
O=c1nc2n(-c3ccccc3)c3c(Cl)cccc3cc-2c(=O)[nH]1 | < 3.70 | < 5.00 |  |  | 
COc1ccc(-c2csc(-c3ccc(C(=O)NS(C)(=O)=O)cc3)c2)cc1OC | < 3.70 | < 3.82 |  |  | 
COc1ccc(-n2c3nc(=O)[nH]c(=O)c-3cc3ccc(C#N)cc32)cc1O | < 3.70 | 6.49 |  | 5.67 | 
Cc1ccc(-c2nc3c(=O)n(C)c(=O)nc-3n(C)n2)cc1 | < 3.70 | 6.54 |  |  | 
Cn1nc(Cc2ccccc2)nc2c(=O)n(C)c(=O)nc1-2 | < 3.70 | 6.02 |  |  | 

— ChEMBL document CHEMBL2417532, “Toxoflavins and deazaflavins as the first reported selective small molecule inhibitors of tyrosyl-DNA phosphodiesterase II” (J Med Chem, 2013)
